In ChEMBL document CHEMBL1148443, “Importance of phenolic address groups in opioid kappa receptor selective antagonists” (J Med Chem, 2004):

How the values were obtained:
[1] = species: Cavia porcellus; assay: Functional antagonism was obtained by the ability of compound to inhibit stimulation of [35S]GTP gamma S binding produced by selective agonists U69,593 in guinea pig caudate membranes
[2] = biological target: Opioid receptors; delta & kappa (Homo sapiens) (UniProt P41145+P41143); assay: Selectivity of compound for delta opioid receptor to that of kappa opioid receptor; format: protein assay
[3] = species: Cavia porcellus; assay: Functional antagonism was obtained by the ability of compound to inhibit stimulation of [35S]GTP gamma S binding produced by selective agonists DAMGO in guinea pig caudate membranes
[4] = species: Cavia porcellus; assay: Functional antagonism was obtained by the ability of compound to inhibit stimulation of [35S]GTP gamma S binding produced by selective agonists SNC-80 in guinea pig caudate membranes
[5] = biological target: Opioid receptors; mu & kappa (Homo sapiens) (UniProt P41145+P35372); assay: Selectivity of compound for mu opioid receptor to that of kappa opioid receptor; format: protein assay
[6] = biological target: Delta-type opioid receptor (Rattus norvegicus, UniProt P33533); assay: Binding affinity of compound for opioid receptor delta 1 was determined using [3H]DADLE as radioligand from rat brain tissue
Summary of the method: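 Competitive binding assays. Mu and delta receptors came from rat brain membranes. Kappa receptors came from guinea pig caudate membranes. Test compounds displaced the receptor-selective radioligand.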

[7] = biological target: Kappa-type opioid receptor (Cavia porcellus, UniProt P41144); assay: Binding affinity of compound for Opioid receptor kappa 1 was determined using [3H]U-69593 as radioligand from guinea pig caudate
Summary of the method: (§1)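 Competitive binding assays. Mu and delta receptors came from rat brain membranes. Kappa receptors came from guinea pig caudate membranes.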

[8] = biological target: Mu-type opioid receptor (Rattus norvegicus, UniProt P33535); assay: Binding affinity of compound for Opioid receptor mu 1 was determined using [3H]DAMGO as radioligand from rat brain tissue; summary of the method: as §1
Mu-type opioid receptor, sequence (P33535 whole entry): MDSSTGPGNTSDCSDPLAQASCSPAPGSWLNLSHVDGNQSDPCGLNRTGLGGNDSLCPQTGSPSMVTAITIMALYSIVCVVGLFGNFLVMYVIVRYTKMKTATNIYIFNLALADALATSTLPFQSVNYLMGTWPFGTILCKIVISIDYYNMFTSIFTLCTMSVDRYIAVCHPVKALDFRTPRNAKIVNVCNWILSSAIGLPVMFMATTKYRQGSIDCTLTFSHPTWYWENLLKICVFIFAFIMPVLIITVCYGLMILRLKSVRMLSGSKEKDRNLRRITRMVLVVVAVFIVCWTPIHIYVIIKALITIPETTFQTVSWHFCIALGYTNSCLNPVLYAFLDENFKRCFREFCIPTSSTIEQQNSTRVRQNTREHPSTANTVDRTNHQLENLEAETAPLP

Opioid receptors; delta & kappa (Homo sapiens), sequence (P41143 whole entry, looked up): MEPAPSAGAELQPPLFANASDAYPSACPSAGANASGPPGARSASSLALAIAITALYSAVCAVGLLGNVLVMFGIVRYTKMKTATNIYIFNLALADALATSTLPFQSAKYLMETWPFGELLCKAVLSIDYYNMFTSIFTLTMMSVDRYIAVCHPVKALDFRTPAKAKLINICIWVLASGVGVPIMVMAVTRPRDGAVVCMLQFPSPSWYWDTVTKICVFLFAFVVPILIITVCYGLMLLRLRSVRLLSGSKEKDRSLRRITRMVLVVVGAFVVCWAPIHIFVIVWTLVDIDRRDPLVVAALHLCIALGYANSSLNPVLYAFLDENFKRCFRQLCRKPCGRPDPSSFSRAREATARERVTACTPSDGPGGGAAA
Opioid receptors; delta & kappa (Homo sapiens), sequence (P41145 whole entry, looked up): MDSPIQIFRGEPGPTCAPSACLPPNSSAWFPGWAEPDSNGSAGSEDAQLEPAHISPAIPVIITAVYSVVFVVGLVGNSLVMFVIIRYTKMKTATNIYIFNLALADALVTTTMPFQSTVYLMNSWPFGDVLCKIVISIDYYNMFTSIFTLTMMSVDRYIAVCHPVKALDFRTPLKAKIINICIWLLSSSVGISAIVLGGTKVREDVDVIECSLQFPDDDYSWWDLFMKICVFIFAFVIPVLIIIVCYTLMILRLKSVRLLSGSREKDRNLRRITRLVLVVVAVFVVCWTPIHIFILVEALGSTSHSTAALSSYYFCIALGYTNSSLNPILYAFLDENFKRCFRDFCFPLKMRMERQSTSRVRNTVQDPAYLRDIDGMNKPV
Opioid receptors; mu & kappa (Homo sapiens), sequence (P35372 whole entry, looked up): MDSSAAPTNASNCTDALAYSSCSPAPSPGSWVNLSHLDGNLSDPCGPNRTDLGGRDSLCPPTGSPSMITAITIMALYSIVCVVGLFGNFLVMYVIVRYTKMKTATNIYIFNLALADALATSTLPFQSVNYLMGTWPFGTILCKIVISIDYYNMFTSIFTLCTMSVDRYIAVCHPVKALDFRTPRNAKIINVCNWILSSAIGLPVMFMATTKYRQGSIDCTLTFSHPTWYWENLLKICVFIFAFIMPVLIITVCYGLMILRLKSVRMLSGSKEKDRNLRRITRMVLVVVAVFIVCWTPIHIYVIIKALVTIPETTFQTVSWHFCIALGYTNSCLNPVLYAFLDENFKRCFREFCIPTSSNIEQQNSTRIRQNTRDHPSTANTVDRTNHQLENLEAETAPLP
Opioid receptors; mu & kappa (Homo sapiens), sequence (P41145 whole entry, looked up): as the sequence (P41145 whole entry, looked up) above
Kappa-type opioid receptor, sequence (P41144 whole entry): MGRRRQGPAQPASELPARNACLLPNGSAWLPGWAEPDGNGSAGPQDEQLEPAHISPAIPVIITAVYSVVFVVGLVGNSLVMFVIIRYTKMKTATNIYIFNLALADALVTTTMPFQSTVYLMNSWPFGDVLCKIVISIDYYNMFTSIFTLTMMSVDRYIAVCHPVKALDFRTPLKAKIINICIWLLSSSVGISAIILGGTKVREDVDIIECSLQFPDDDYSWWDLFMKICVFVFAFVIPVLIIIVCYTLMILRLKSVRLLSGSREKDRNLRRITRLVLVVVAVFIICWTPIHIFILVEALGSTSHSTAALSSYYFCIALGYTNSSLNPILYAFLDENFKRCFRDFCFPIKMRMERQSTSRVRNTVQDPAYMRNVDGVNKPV
Delta-type opioid receptor, sequence (P33533 whole entry): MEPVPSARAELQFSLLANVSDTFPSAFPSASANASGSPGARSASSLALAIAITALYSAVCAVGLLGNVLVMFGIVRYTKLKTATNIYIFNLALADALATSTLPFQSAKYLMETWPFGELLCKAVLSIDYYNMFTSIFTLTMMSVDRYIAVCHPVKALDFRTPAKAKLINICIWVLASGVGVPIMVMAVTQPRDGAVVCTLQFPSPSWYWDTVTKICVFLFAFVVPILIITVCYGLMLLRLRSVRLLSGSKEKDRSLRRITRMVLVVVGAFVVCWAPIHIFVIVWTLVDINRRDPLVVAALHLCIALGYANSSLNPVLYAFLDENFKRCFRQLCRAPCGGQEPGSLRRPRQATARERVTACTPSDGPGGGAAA

SMILES | Ki [1] | Selectivity [2] | Ki [3] | Ki [4] | Selectivity [5] | Ki [6] | Ki [7] | Ki [8]
CC(C)[C@@H](CN1CC[C@@](C)(c2cccc(O)c2)[C@@H](C)C1)NC(=O)[C@H]1Cc2ccccc2CN1 | 11.5 nM | > 2330 | 68.6 nM | 213 nM | 369 | – | – | –
CC(C)[C@@H](CN1CC[C@@](C)(c2cccc(O)c2)[C@@H](C)C1)NC(=O)[C@H]1Cc2ccc(O)cc2CN1 [JDTIC] | 0.02 nM | 940 | 2.16 nM | > 300 nM | 12 | – | – | –
Oc1ccc2c3c1O[C@H]1c4[nH]c5c(c4C[C@@]4(O)[C@@H](C2)N(CC2CC2)CC[C@]314)C[C@@]1(O)[C@H]2Cc3ccc(O)c4c3[C@@]1(CCN2CC1CC1)[C@H]5O4 [NORBINALTORPHIMINE] | – | – | – | – | – | 111 nM | 1.33 nM | –
Oc1ccc2c3c1O[C@H]1c4[nH]c5c(c4C[C@@]4(O)[C@@H](C2)N(CC2CC2)CC[C@]314)C[C@@]1(O)[C@H]2Cc3ccc(O)c4c3[C@@]1(CCN2CC1CC1)[C@H]5O4 (relative stereo) [NORBINALTORPHIMINE] | 0.038 nM | – | 16.7 nM | – | – | – | – | –
CC(C)[C@@H](CN1CC[C@@](C)(c2cccc(O)c2)[C@@H](C)C1)NC(=O)CCc1ccc(O)cc1 | 4.7 nM | > 885 | 7.25 nM | 450 nM | 45 | – | – | –
CC(C)[C@@H](CN1CC[C@@](C)(c2cccc(O)c2)[C@@H](C)C1)NC(=O)CCc1ccccc1 | – | 11 | – | – | 2 | > 5050 nM | 446 nM | 946 nM
